From PMC7193547 (Environmental Science & Technology, 2018)
Read-outs that look alike come from different tables or passages of the source.

Assays:
[1] = format: physicochemical; conditions: not told
single bacterial cell = test system: single bacterial cell
How it was run: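 Calculated rather than measured: the liposome-derived Papp was scaled to a single cell using an estimated cell surface area of ≈3 μm² and membrane thickness δ (one 4 nm membrane for Gram-positive, two 4 nm membranes for Gram-negative), giving a concentration-gradient-dependent influx.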

[2] = test system: active glyphosate transporter; conditions: cited from earlier work
Ochrobactrum sp. FrEM = assay: Biodegradation of glyphosate by Ochrobactrum sp. FrEM; format: cell-based; conditions: after 4.5 days, OD600 ≈ 0.8, 30 °C, pH 7

O=C(O)CNCP(=O)(O)O [glyphosate, N-(phopshomethyl)glycine]
Papp at 20 mM ([1]; pH 4.1): 420 ×10⁻⁶ cm/s | Papp at 20 mM ([1]; pH 7): 37 ×10⁻⁶ cm/s | calculated maximum membrane permeation rate (dnout/dt)cell-perm-max (single bacterial cell; glyphosate concentration of 1 μM): −6.5 × 10^–22 mol·s^–1·cell^–1 | calculated maximum membrane permeation rate (dnout/dt)cell-perm-max (single bacterial cell; pH 7, 0.12 mM glyphosate, compared with Ochrobactrum sp. FrEM): −7.5 × 10^–20 mol·s^–1·cell^–1 | calculated maximum membrane permeation rate (dnout/dt)cell-perm-max (single bacterial cell; pH 7, 3 mM glyphosate, [Sin] = 0, compared with Achromobacter sp. MPS 12A): −1.9 × 10^–18 mol·s^–1·cell^–1 | maximum permeation rate higher than degradation rate (single bacterial cell; pH 7, 3 mM, versus degradation rate of Achromobacter sp. MPS 12A): 2 orders of magnitude | uptake rate of active glyphosate transporter (dnout/dt)cell-transport [2]: −1.8 × 10^–21 mol·s^–1·cell^–1 | Km ([2]; read-out: affinity constant KM for glyphosate uptake): 125 µM | maximum glyphosate degradation rate (dn/dt)deg-cell (Ochrobactrum sp. FrEM): −1.7 × 10^–21 mol·s^–1·cell^–1
